Laboratory results: ChEMBL document CHEMBL1144212, “Design and synthesis of 3-pyrazolyl-thiophene, thieno[2,3-d]pyrimidines as new bioactive and pharmacological activities” (Bioorg Med Chem Lett, 2008)

These molecules were tested on Rattus norvegicus (assay: Antiinflammatory activity against carrageenan-induced albino rat hind paw edema model assessed as edema rate at 10 mg/kg, po administered 1 hr before carrageenan challenge measured after 4 hrs). Conditions: not given.
Type: functional
Procedure, shortened: (§1)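 Indomethacin reference group: 10 mg/kg orally as an aqueous suspension, 1 h before carrageenin. Albino rats of both sexes were fasted 18 h, five per group. Edema was induced by subplantar 0.1 mL 1% w/v carrageenin in the left hind paw. Paw volume was read by mercury plethysmometer before injection and hourly for 4 h. Edema rate = (Vt − Vo)/Vo.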

| SMILES | Activity [%] |
| --- | --- |
| COc1ccc2c(c1)c(CC(=O)O)c(C)n2C(=O)c1ccc(Cl)cc1 [INDOMETHACIN] | -41.12 |

What follows are molecules tested on Fusarium equiseti (assay: Antifungal activity against Fusarium equiseti (Corda) Sacc after 48 hrs by poisoned-food technique). Conditions: not given.
Type: functional
Set-up: concentration or dose not given beside the values

| SMILES | inhibition [%] |
| --- | --- |
| CCOC(=O)c1sc2nc(C)n(N)c(=O)c2c1C | 37.5 |
| CCOC(=O)c1sc(NC(C)=O)c(C(=O)OCC)c1C | 36.3 |
| CCOC(=O)c1sc(N)c(C(=O)NN)c1C | 29.3 |
| CCOC(=O)c1sc(N)c(C(=O)N/N=C/c2ccc(OC)cc2)c1C | 28 |
| CCOC(=O)c1sc(N)c(C(=O)NNC(N)=S)c1C | 28 |

Each molecule was assayed on Rattus norvegicus (assay: Antiinflammatory activity against carrageenan-induced albino rat hind paw edema model assessed as edema rate at 15 mg/kg, po administered 1 hr before carrageenan challenge measured after 3 hrs). Conditions: not given.
Type: functional
Procedure, shortened: (§2)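 Albino rats of both sexes were fasted 18 h, five per group. Dosing was 15 mg/kg orally as an aqueous suspension (tween-80/water vehicle), 1 h before subplantar 0.1 mL 1% w/v carrageenin in the left hind paw. Paw volume was measured by mercury plethysmometer before injection, then hourly for 4 h. Edema rate = (Vt − Vo)/Vo.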

| SMILES | Activity [%] |
| --- | --- |
| CCOC(=O)c1sc2nc(C)n(N)c(=O)c2c1C | -14.65 |
| CCOC(=O)c1sc(NC(C)=O)c(C(=O)OCC)c1C | -4 |
| CCOC(=O)c1sc(N)c(C(=O)NN)c1C | -9.8 |
| CCOC(=O)c1sc(N)c(C(=O)N/N=C/c2ccc(OC)cc2)c1C | -3.91 |
| CCOC(=O)c1sc(N)c(C(=O)NNC(N)=S)c1C | -29.4 |

Each molecule was assayed on Mus musculus (assay: Analgesic activity in Swiss albino mouse at 20 mg/kg, po assessed as reaction time after 30 mins by hot plate method). Conditions: not given.
Type: functional
Procedure, shortened: (§3)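 Swiss albino mice of both sexes (25–30 g), kept at 22 °C on a 12 h light/dark cycle, in groups of five. Given 20 mg/kg orally as an aqueous suspension; aspirin reference at 20 mg/kg orally. Hot plate at 53 °C. Reaction time (placement to hind-paw licking or jumping) was taken before dosing and at 15, 30, 60 and 90 min; 60 s cut-off.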

| SMILES | Activity [s] |
| --- | --- |
| CCOC(=O)c1sc2nc(C)n(N)c(=O)c2c1C | 6.46 |
| CCOC(=O)c1sc(NC(C)=O)c(C(=O)OCC)c1C | 7.34 |
| CCOC(=O)c1sc(N)c(C(=O)NN)c1C | 6.12 |
| CCOC(=O)c1sc(N)c(C(=O)N/N=C/c2ccc(OC)cc2)c1C | 6.42 |
| CCOC(=O)c1sc(N)c(C(=O)NNC(N)=S)c1C | 5.44 |

The molecules below were run on Rattus norvegicus (assay: Gastrointestinal toxicity in carrageenan-induced albino rat hind paw edema model assessed as induction of ulcerogenicity at 15 mg/kg, po). Conditions: in vivo.
Type: organism-based
Set-up: dose 15 mg/kg, route oral

| SMILES | Activity |
| --- | --- |
| CCOC(=O)c1sc(N)c(C(=O)NN)c1C | Non-toxic |

Each molecule was assayed on Rattus norvegicus (assay: Antiinflammatory activity against carrageenan-induced albino rat hind paw edema model assessed as edema rate at 10 mg/kg, po administered 1 hr before carrageenan challenge measured after 3 hrs). Conditions: not given.
Type: functional
Procedure, shortened: as §1

| SMILES | Activity [%] |
| --- | --- |
| COc1ccc2c(c1)c(CC(=O)O)c(C)n2C(=O)c1ccc(Cl)cc1 [INDOMETHACIN] | -33.33 |

Each molecule was assayed on Mus musculus (assay: Analgesic activity in Swiss albino mouse at 20 mg/kg, po assessed as reaction time after 60 mins by hot plate method). Conditions: not given.
Type: functional
Procedure, shortened: as §3

| SMILES | Activity [s] |
| --- | --- |
| CCOC(=O)c1sc2nc(C)n(N)c(=O)c2c1C | 5.04 |
| CCOC(=O)c1sc(NC(C)=O)c(C(=O)OCC)c1C | 5.96 |
| CCOC(=O)c1sc(N)c(C(=O)NN)c1C | 6.2 |
| CCOC(=O)c1sc(N)c(C(=O)N/N=C/c2ccc(OC)cc2)c1C | 7.72 |
| CCOC(=O)c1sc(N)c(C(=O)NNC(N)=S)c1C | 5.74 |

What follows are molecules tested on Rattus norvegicus (assay: Antiinflammatory activity against carrageenan-induced albino rat hind paw edema model assessed as edema rate at 10 mg/kg, po administered 1 hr before carrageenan challenge measured after 2 hrs). Conditions: not given.
Type: functional
Procedure, shortened: as §1

| SMILES | Activity [%] |
| --- | --- |
| COc1ccc2c(c1)c(CC(=O)O)c(C)n2C(=O)c1ccc(Cl)cc1 [INDOMETHACIN] | -39.79 |

These molecules were tested on Mus musculus (assay: Analgesic activity in Swiss albino mouse at 20 mg/kg, po assessed as reaction time after 90 mins by hot plate method). Conditions: not given.
Type: functional
Procedure, shortened: as §3

| SMILES | Activity [s] |
| --- | --- |
| CCOC(=O)c1sc2nc(C)n(N)c(=O)c2c1C | 6.7 |
| CCOC(=O)c1sc(NC(C)=O)c(C(=O)OCC)c1C | 6.08 |
| CCOC(=O)c1sc(N)c(C(=O)NN)c1C | 7.86 |
| CCOC(=O)c1sc(N)c(C(=O)N/N=C/c2ccc(OC)cc2)c1C | 9.06 |
| CCOC(=O)c1sc(N)c(C(=O)NNC(N)=S)c1C | 6.14 |

What follows are molecules tested on Rattus norvegicus (assay: Antiinflammatory activity against carrageenan-induced albino rat hind paw edema model assessed as edema rate at 15 mg/kg, po administered 1 hr before carrageenan challenge measured after 2 hrs). Conditions: not given.
Type: functional
Procedure, shortened: as §2

| SMILES | Activity [%] |
| --- | --- |
| CCOC(=O)c1sc2nc(C)n(N)c(=O)c2c1C | -17.93 |
| CCOC(=O)c1sc(NC(C)=O)c(C(=O)OCC)c1C | -12.11 |
| CCOC(=O)c1sc(N)c(C(=O)NN)c1C | -8.84 |
| CCOC(=O)c1sc(N)c(C(=O)N/N=C/c2ccc(OC)cc2)c1C | -1.52 |
| CCOC(=O)c1sc(N)c(C(=O)NNC(N)=S)c1C | -37.21 |

The molecules below were run on Rattus norvegicus (assay: Antiinflammatory activity against carrageenan-induced albino rat hind paw edema model at 15 mg/kg, po administered 1 hr before carrageenan challenge measured after 1 hr relative to indomethacin). Conditions: not given.
Type: functional

| SMILES | Activity [%] |
| --- | --- |
| CCOC(=O)c1sc2nc(C)n(N)c(=O)c2c1C | 84.05 |
| CCOC(=O)c1sc(NC(C)=O)c(C(=O)OCC)c1C | 42.36 |
| CCOC(=O)c1sc(N)c(C(=O)NN)c1C | 37.85 |
| CCOC(=O)c1sc(N)c(C(=O)N/N=C/c2ccc(OC)cc2)c1C | 40.59 |
| CCOC(=O)c1sc(N)c(C(=O)NNC(N)=S)c1C | 103.04 |

The molecules below were run on Rattus norvegicus (assay: Antiinflammatory activity against carrageenan-induced albino rat hind paw edema model at 15 mg/kg, po administered 1 hr before carrageenan challenge measured after 3 hrs relative to indomethacin). Conditions: not given.
Type: functional

| SMILES | Activity [%] |
| --- | --- |
| CCOC(=O)c1sc2nc(C)n(N)c(=O)c2c1C | 43.95 |
| CCOC(=O)c1sc(NC(C)=O)c(C(=O)OCC)c1C | 0.12 |
| CCOC(=O)c1sc(N)c(C(=O)NN)c1C | 29.4 |
| CCOC(=O)c1sc(N)c(C(=O)N/N=C/c2ccc(OC)cc2)c1C | 11.73 |
| CCOC(=O)c1sc(N)c(C(=O)NNC(N)=S)c1C | 88.21 |

The molecules below were run on Bacillus cereus (assay: Antibacterial activity against Bacillus cereus BTCC19 after 48 hrs by disc diffusion method). Conditions: not given.
Type: functional
Procedure, shortened: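 Disc diffusion on nutrient agar. Compounds were dissolved in DMF at 1 mg/mL, applied per disc. Inhibition zones (mm) were read after 48 h at 28 °C. DMF alone was the negative control; ampicillin was the reference.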

| SMILES | zone of inhibition [mm] |
| --- | --- |
| CCOC(=O)c1sc2nc(C)n(N)c(=O)c2c1C | 15 |
| CCOC(=O)c1sc(NC(C)=O)c(C(=O)OCC)c1C | 11 |
| CCOC(=O)c1sc(N)c(C(=O)NN)c1C | 10 |
| CCOC(=O)c1sc(N)c(C(=O)N/N=C/c2ccc(OC)cc2)c1C | 10 |
| CCOC(=O)c1sc(N)c(C(=O)NNC(N)=S)c1C | 20 |

Each molecule was assayed on Rattus norvegicus (assay: Antiinflammatory activity against carrageenan-induced albino rat hind paw edema model assessed as edema rate at 15 mg/kg, po administered 1 hr before carrageenan challenge measured after 1 hr). Conditions: not given.
Type: functional
Procedure, shortened: as §2

| SMILES | Activity [%] |
| --- | --- |
| CCOC(=O)c1sc2nc(C)n(N)c(=O)c2c1C | -29.82 |
| CCOC(=O)c1sc(NC(C)=O)c(C(=O)OCC)c1C | -15.03 |
| CCOC(=O)c1sc(N)c(C(=O)NN)c1C | -13.43 |
| CCOC(=O)c1sc(N)c(C(=O)N/N=C/c2ccc(OC)cc2)c1C | -14.4 |
| CCOC(=O)c1sc(N)c(C(=O)NNC(N)=S)c1C | 36.56 |

What follows are molecules tested on Shigella dysenteriae (assay: Antibacterial activity against Shigella dysenteriae AE 14396 after 48 hrs by disc diffusion method). Conditions: read-out: MIC.
Type: functional

| SMILES | zone of inhibition [µg/mL] |
| --- | --- |
| CCOC(=O)c1sc2nc(C)n(N)c(=O)c2c1C | 7 |
| CCOC(=O)c1sc(NC(C)=O)c(C(=O)OCC)c1C | 14 |
| CCOC(=O)c1sc(N)c(C(=O)NN)c1C | 6 |
| CCOC(=O)c1sc(N)c(C(=O)NNC(N)=S)c1C | 13 |

These molecules were tested on Rattus norvegicus (assay: Antiinflammatory activity against carrageenan-induced albino rat hind paw edema model assessed as edema rate at 10 mg/kg, po administered 1 hr before carrageenan challenge measured after 1 hr). Conditions: not given.
Type: functional
Procedure, shortened: as §1

| SMILES | Activity [%] |
| --- | --- |
| COc1ccc2c(c1)c(CC(=O)O)c(C)n2C(=O)c1ccc(Cl)cc1 [INDOMETHACIN] | -35.48 |

What follows are molecules tested on Rattus norvegicus (assay: Antiinflammatory activity against carrageenan-induced albino rat hind paw edema model at 15 mg/kg, po administered 1 hr before carrageenan challenge measured after 4 hrs relative to indomethacin). Conditions: not given.
Type: functional

| SMILES | Activity [%] |
| --- | --- |
| CCOC(=O)c1sc2nc(C)n(N)c(=O)c2c1C | 37.06 |
| CCOC(=O)c1sc(NC(C)=O)c(C(=O)OCC)c1C | 12.65 |
| CCOC(=O)c1sc(N)c(C(=O)NN)c1C | 32.39 |
| CCOC(=O)c1sc(N)c(C(=O)N/N=C/c2ccc(OC)cc2)c1C | 32.32 |
| CCOC(=O)c1sc(N)c(C(=O)NNC(N)=S)c1C | 84.19 |

What follows are molecules tested on Salmonella typhi (assay: Antibacterial activity against Salmonella typhi AE 14612 after 48 hrs by disc diffusion method). Conditions: Salmonella enterica, read-out: MIC.
Type: functional, Salmonella enterica subsp. enterica serovar Typhi

| SMILES | zone of inhibition [µg/mL] |
| --- | --- |
| CCOC(=O)c1sc2nc(C)n(N)c(=O)c2c1C | 15 |
| CCOC(=O)c1sc(NC(C)=O)c(C(=O)OCC)c1C | 11 |
| CCOC(=O)c1sc(N)c(C(=O)N/N=C/c2ccc(OC)cc2)c1C | 12 |
| CCOC(=O)c1sc(N)c(C(=O)NNC(N)=S)c1C | 28 |

The molecules below were run on Rattus norvegicus (assay: Antiinflammatory activity against carrageenan-induced albino rat hind paw edema model assessed as edema rate at 15 mg/kg, po administered 1 hr before carrageenan challenge measured after 4 hrs). Conditions: not given.
Type: functional
Procedure, shortened: as §2

| SMILES | Activity [%] |
| --- | --- |
| CCOC(=O)c1sc2nc(C)n(N)c(=O)c2c1C | -15.24 |
| CCOC(=O)c1sc(NC(C)=O)c(C(=O)OCC)c1C | -5.2 |
| CCOC(=O)c1sc(N)c(C(=O)NN)c1C | -13.32 |
| CCOC(=O)c1sc(N)c(C(=O)N/N=C/c2ccc(OC)cc2)c1C | -13.29 |
| CCOC(=O)c1sc(N)c(C(=O)NNC(N)=S)c1C | -34.62 |

These molecules were tested on Rattus norvegicus (assay: Antiinflammatory activity against carrageenan-induced albino rat hind paw edema model at 15 mg/kg, po administered 1 hr before carrageenan challenge measured after 2 hrs relative to indomethacin). Conditions: not given.
Type: functional

| SMILES | Activity [%] |
| --- | --- |
| CCOC(=O)c1sc2nc(C)n(N)c(=O)c2c1C | 45.06 |
| CCOC(=O)c1sc(NC(C)=O)c(C(=O)OCC)c1C | 30.44 |
| CCOC(=O)c1sc(N)c(C(=O)NN)c1C | 22.22 |
| CCOC(=O)c1sc(N)c(C(=O)N/N=C/c2ccc(OC)cc2)c1C | 3.82 |
| CCOC(=O)c1sc(N)c(C(=O)NNC(N)=S)c1C | 93.52 |
